Screening results deposited in PubChem by several laboratories.
Only some compounds are listed: those with a hit (about 4.7% of all), similar ones and a draw of the others.
SKN-1 block: inhibitors of C. elegans SKN-1 | 360,000 tested, 0.49% active | inhibition, % at 21.8 µM | C. elegans VP596 Pgst-4::GFP/RFP ratio, acrylamide-induced, 24 h;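 active means interference check ratio from 0.5 to 1.5 plus GFP to RFP signal ratio inhibition reaching or exceeding a fixed threshold, cut at about 30% in these data, passing the limit was not always enough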
MT1-MMP act inh: blocks activation of human MT1-MMP. P50281. HT1080 RFP-PRO-GFP cells, GFP/RFP ratio fluorescence, overnight; percent of plate control window, DMSO zero. GFP/RFP ratio change, % at 20 µM. 360,000 tested, 0.061% active;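 active means GFP/RFP ratio change of at least 30% with cell ATP level not reduced by more than half and red fluorescence within 50% of control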
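Assay system: HT1080 RFP-PRO-GFP cells. Benchmarks: DMSO vehicle wells and RFP-L50D-GFP reporter cell wells. Times: overnight cell settling, then overnight compound exposure, 37 °C, 5% CO2. Compound: 20 µM single dose, 1% DMSO. Read-out basis: GFP/RFP fluorescence ratio.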
MPTP inh: inhibitors of mitochondrial permeability transition pore | 360,000 tested, 1.4% active | isolated mouse mitochondria, Ca2+ swelling absorbance, 30 min | inhibition, % at 10 µM;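 active means inhibition of 50% or more, scaled per plate between neutral and stimulator controls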;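 further: 0% = DMSO wells given calcium and 100% = 1 mM EGTA wells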
GRIN3A LBD mod: NR3A (human) ligand-binding domain modulation; Tm shift relative to glycine control, % at 25 µM; NR3A LBD differential scanning fluorimetry, Tm shift; 0% = protein alone, 100% = glycine-bound protein; AID 1259313; 340,000 tested, 2.5% active;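 active means melting temperature shift of at least 10% of the positive control shift, at one fixed dose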
ADAM10 inh: inhibits human ADAM10; O14672; AID 720582; recombinant ADAM10, EDANS/DABCYL FRET peptide cleavage, 3 h; 370,000 tested, 0.62% active; inhibition, % at 7 µM;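 active means inhibition above a per-campaign cutoff equal to the mean of compounds falling between control-based bounds plus 3 SD, cut at about 20% in these data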;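 further: 0% = DMSO wells while the 100% control is not disclosed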
ADAM17 inh: inhibitors of human ADAM17 | P78536 | 370,000 tested, 0.83% active | inhibition, % at 6.95 µM | recombinant ADAM17, EDANS/DABCYL FRET peptide cleavage;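 active means inhibition above the mean of compounds lying between control limits plus 3 SD, set per campaign, cut at about 8.5% in these data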;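 further: 0% = DMSO-only wells as the low control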
Target sequence (P78536 215-824 limits assumed): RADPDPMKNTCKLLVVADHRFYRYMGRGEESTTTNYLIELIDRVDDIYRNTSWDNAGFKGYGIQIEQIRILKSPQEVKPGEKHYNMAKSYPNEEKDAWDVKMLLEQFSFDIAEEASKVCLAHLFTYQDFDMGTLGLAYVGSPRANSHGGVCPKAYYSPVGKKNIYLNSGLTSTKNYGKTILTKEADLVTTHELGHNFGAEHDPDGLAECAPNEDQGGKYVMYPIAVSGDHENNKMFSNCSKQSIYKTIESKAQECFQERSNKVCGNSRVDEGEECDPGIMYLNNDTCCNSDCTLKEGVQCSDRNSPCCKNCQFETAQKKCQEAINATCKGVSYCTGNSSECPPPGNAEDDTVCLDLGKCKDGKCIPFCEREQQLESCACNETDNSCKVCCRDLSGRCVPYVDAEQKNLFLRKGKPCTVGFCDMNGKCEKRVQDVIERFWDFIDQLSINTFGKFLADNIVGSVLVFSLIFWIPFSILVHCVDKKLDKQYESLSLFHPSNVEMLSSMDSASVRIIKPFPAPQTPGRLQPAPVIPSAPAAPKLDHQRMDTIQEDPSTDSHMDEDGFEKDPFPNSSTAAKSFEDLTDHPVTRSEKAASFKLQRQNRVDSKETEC
* = called active by the depositor; i = inactive; nt = no result given.

SMILES	SKN-1 block	MT1-MMP act inh	MPTP inh	GRIN3A LBD mod	ADAM10 inh	ADAM17 inh
COC(=O)C12OCC34C(CC5C(C)=C(O)C(=O)CC5(C)C3C(O)C1O)OC(=O)C(OC(=O)C=C(C)C)C24 (stereo not drawn)	41*	-36	-3	14*	10	5
COCCCNC(=O)COc1cc2c(c3oc(=O)c(C)c(C)c13)CCC(C)(C)O2	0	6	1	1	i	i
CCOC(=O)C1=CC[C@H]2c3c(c4ccccc4n3C)C[C@H]1N2C	27	5	1	1	-1	-5
CN(CC(=O)Nc1ccc(N2CCOCC2)cc1)Cc1c(O)ccc2ccccc12	-6	3	-2	1	-63	-20
O=C(COC(=O)CCC1CCCC1)Nc1ccc(Cl)cn1	41*	0	-1	0	0	-4
COC(=O)C[C@H]1c2ccc(C(F)(F)F)cc2S(=O)(=O)N1Cc1ccccc1	6	1	1	13*	-3	-1
Cc1cc(NC(=O)CSc2[nH]c(=O)cc(C(F)(F)F)c2C#N)no1	-17	1	1	-5	-12	-2
CCN(Cc1ccccc1)c1ccc(/C=N/NS(=O)(=O)c2cccc([N+](=O)[O-])c2)cc1	1	-1	5	10*	-6	-3
COc1ccc(NC(=O)Nc2nnc(CC(=O)Nc3ccccc3)s2)cc1	-3	4	1	4	1	-3
CCn1c2ccccc2c2cc(NC(=O)COC(=O)c3ccc(O)cc3)ccc21	-8	2	-1	15*	3	2
CCOC(=O)c1c(N)sc(C(=O)Nc2ccccc2)c1C	9	0	-2	27*	-2	0
Cc1cc(C(=O)COC(=O)c2ccc(NC(=O)CC#N)cc2)c(C)n1-c1ccc(OC(F)F)cc1	-8	-2	1	17*	-1	-2
CC(=O)c1sc(NC(=O)CCN2C(=O)c3ccccc3C2=O)nc1C	-4	-4	3	17*	-1	-4
COc1ccc(OCC(=O)Nc2ccc(NC(=O)c3cccs3)cc2)cc1	5	4	-1	32*	7	2
O=C(COC(=O)C1=COCCO1)Nc1cccc(S(=O)(=O)N2CCOCC2)c1	14	2	0	11*	3	1
COc1ccc2[nH]cc(C=O)c2c1	7	1	0	1	-6	1
Clc1ccc(C=Cc2ccccn2)c(Cl)c1	85*	-4	0	2	-13	-2
CCOC(=O)[C@]12CCCC=C1N(Cc1ccc3c(c1)OCO3)C(=O)[C@H](CC(=O)N1CCSCC1)C2	8	5	1	nt	-3	1
CC(C)Oc1ccc(Br)cc1C(=O)N/N=C/c1c[nH]c2ccccc12	13	5	2	11*	-4	-4
CCOC(=O)c1ccc(Nc2cc(C)nc(-c3ccccc3)n2)cc1	9	-6	3	10*	-6	-6
CCCCn1c(CCC(=O)O)nc2c1c(=O)[nH]c(=O)n2CCC	-10	0	-1	3	-10	-4
CCN(C[C@H]1N[C@@](CC)(C(=O)OC)[C@H]2C(=O)N(C)C(=O)[C@@H]12)S(=O)(=O)c1ccc(C(C)(C)C)cc1	-5	0	1	18*	-13	-5
CCOc1ccc(Nc2cc(C)c3ccccc3n2)cc1	-5	4	1	22*	-18	-9
Cc1ccc(S(=O)(=O)N2CCN(CCc3ccncc3)CC2)cc1	4	2	-1	11*	-2	-2
CCc1ccc(N=C2NC(=O)/C(=C/c3cc(OC)c(OC)c(OC)c3)S2)cc1	8	0	1	-7	4	1
SMILES	SKN-1 block	MT1-MMP act inh	MPTP inh	GRIN3A LBD mod	ADAM10 inh	ADAM17 inh
COC(=O)C(Cc1cnc(Cl)s1)(C(=O)OC)c1ccc([N+](=O)[O-])cc1[N+](=O)[O-]	3	1	3	-3	-7	-2
COc1ccc(/C=N/c2c(-c3ccco3)nc3ccccn23)cc1OC	-4	3	1	-2	-84	-27
O=C1ON=C(c2ccc([N+](=O)[O-])cc2)/C1=C/c1ccccc1O	5	2	1	-13	-3	-4
CCCN(CCC)S(=O)(=O)c1ccc(C(=O)OCCN2C(=O)c3cccc4c(N5CCOCC5)ccc(c34)C2=O)cc1	-47	-134	3	17*	nt	nt
OCCN(CCO)c1ncnc2c1oc1ccc(Br)cc12	-15	-8	1	1	-15	-7
O=C(Nc1ccc(-c2cn3ccccc3n2)cc1)c1ccco1	10	5	-14	24*	-2	-3
Cc1c(/C=N/O)c2ccccn2c1C(=O)c1ccc(F)cc1	0	5	0	2	-7	-7
